In brackets after ≈: the same amount, converted by molar mass.
How the values were obtained:
Format in all cases: functional
[1] = tested on: Streptococcus pneumoniae; test: Antibacterial activity against efflux-mediated macrolide-resistant Streptococcus pneumoniae after 16 to 22 hrs by broth microdilution method
Summary of the method: (§1)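 Two-fold serial dilutions in microdilution trays, following the CLSI dilution standard for aerobic bacteria. Medium was Mueller–Hinton broth with 5% horse serum for streptococci. Stocks were made at 5 mg/ml in DMF. Inoculum came from a direct colony suspension adjusted by turbidity to about 5 × 10⁴ CFU/well final. Incubation was at 35 °C for 16–22 h. MIC is the lowest concentration completely inhibiting growth (99% inhibition).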

[2] = tested on: Moraxella catarrhalis; test: Antibacterial activity against Moraxella catarrhalis ATCC 23246 after 16 to 22 hrs by broth dilution method
Summary of the method: (§2)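 Broth microdilution per the CLSI approved standard (sixth edition), using two-fold serial dilutions of compound in Mueller–Hinton broth. Stocks at 5 mg/ml in DMF. Inoculum came from a direct colony suspension adjusted by turbidity to about 5 × 10⁴ CFU/well final. Trays were incubated at 35 °C for 16–22 h. MIC is the lowest concentration completely inhibiting growth (99% inhibition).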

[3] = tested on: Streptococcus pyogenes; test: Antibacterial activity against efflux-mediated macrolide-resistance Streptococcus pyogenes after 16 to 22 hrs by broth microdilution method; summary of the method: as §1
[4] = tested on: Escherichia coli; test: Antibacterial activity against Escherichia coli ATCC 25922 after 16 to 22 hrs by broth dilution method; summary of the method: as §2
[5] = tested on: Streptococcus pyogenes; test: Antibacterial activity against inducible macrolide-lincosamide-streptogramin-resistant Streptococcus pyogenes 16 to 22 hrs by broth microdilution method; summary of the method: as §1
[6] = tested on: Streptococcus pneumoniae; test: Antibacterial activity against erythromycin-susceptible Streptococcus pneumoniae after 16 to 22 hrs by broth microdilution method
Summary of the method: (§3)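 Streptococci tested by CLSI broth microdilution in Mueller–Hinton broth with 5% horse serum, using two-fold serial dilutions. Compounds were dissolved in DMF at 5 mg/ml (stock). Inoculum was a turbidity-adjusted direct colony suspension giving about 5 × 10⁴ CFU/well. Trays were held at 35 °C for 16–22 h. MIC is the lowest concentration completely inhibiting growth (99%).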

[7] = tested on: Enterococcus faecalis; test: Antibacterial activity against Enterococcus faecalis ATCC 29212 after 16 to 22 hrs by broth dilution method; summary of the method: as §2
[8] = tested on: Streptococcus pneumoniae; test: Antibacterial activity against constitutive macrolide-lincosamide-streptogramin-resistant Streptococcus pneumoniae after 16 to 22 hrs by broth microdilution method; summary of the method: as §1
[9] = tested on: Staphylococcus aureus; test: Antibacterial activity against Staphylococcus aureus ATCC 29213 after 16 to 22 hrs by broth microdilution method; summary of the method: as §2
[10] = tested on: Streptococcus pyogenes; test: Antibacterial activity against erythromycin-susceptible Streptococcus pyogenes after 16 to 22 hrs by broth microdilution method; summary of the method: as §3
[11] = tested on: Haemophilus influenzae; test: Antibacterial activity against Haemophilus influenzae ATCC 49247 after 16 to 22 hrs by broth dilution method
Summary of the method: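 Microdilution trays following the CLSI standard, with two-fold serial dilutions in supplemented broth suited to H. influenzae. DMF stocks at 5 mg/ml. Inoculum prepared from a turbidity-adjusted direct colony suspension to about 5 × 10⁴ CFU/well final. Incubated at 35 °C for 16–22 h. MIC is the lowest concentration giving complete (99%) growth inhibition.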

SMILES	MIC [1] [mg/L]	MIC [2] [mg/L]	MIC [3] [mg/L]	MIC [4] [mg/L]	MIC [5] [mg/L]	MIC [6] [mg/L]	MIC [7] [mg/L]	MIC [8] [mg/L]	MIC [9] [mg/L]	MIC [10] [mg/L]	MIC [11] [mg/L]
CC[C@H]1OC(=O)[C@H](C)[C@@H](O[C@H]2C[C@@](C)(OC)[C@@H](O)[C@H](C)O2)[C@H](C)[C@@H](O[C@@H]2O[C@H](C)C[C@H](N(C)C)[C@H]2O)[C@](C)(O)C[C@@H](C)CN(CCCNC(=S)NCCc2ccccc2)[C@H](C)[C@@H](O)[C@]1(C)O	8 (≈ 8.37 µM)	1 (≈ 1.05 µM)	4 (≈ 4.19 µM)	32 (≈ 33.5 µM)	4 (≈ 4.19 µM)	≤ 0.125	16 (≈ 16.7 µM)	> 64	1 (≈ 1.05 µM)	≤ 0.125	2 (≈ 2.09 µM)
CC[C@H]1OC(=O)[C@H](C)[C@@H](O[C@H]2C[C@@](C)(OC)[C@@H](O)[C@H](C)O2)[C@H](C)[C@@H](O[C@@H]2O[C@H](C)C[C@H](N(C)C)[C@H]2O)[C@](C)(O)C[C@@H](C)CN(CCCNC(=O)Nc2ccccc2)[C@H](C)[C@@H](O)[C@]1(C)O	16 (≈ 17.6 µM)	2 (≈ 2.19 µM)	16 (≈ 17.6 µM)	8 (≈ 8.78 µM)	4 (≈ 4.39 µM)	≤ 0.125	16 (≈ 17.6 µM)	> 64	0.25 (≈ 0.274 µM)	≤ 0.125	8 (≈ 8.78 µM)
CC[C@H]1OC(=O)[C@H](C)[C@@H](O[C@H]2C[C@@](C)(OC)[C@@H](O)[C@H](C)O2)[C@H](C)[C@@H](O[C@@H]2O[C@H](C)C[C@H](N(C)C)[C@H]2O)[C@](C)(O)C[C@@H](C)CN(CCCNC(=S)Nc2ccccc2)[C@H](C)[C@@H](O)[C@]1(C)O	16 (≈ 17.3 µM)	2 (≈ 2.16 µM)	16 (≈ 17.3 µM)	8 (≈ 8.63 µM)	8 (≈ 8.63 µM)	≤ 0.125	8 (≈ 8.63 µM)	> 64	0.5 (≈ 0.539 µM)	≤ 0.125	4 (≈ 4.31 µM)
CC[C@H]1OC(=O)[C@H](C)[C@@H](O[C@H]2C[C@@](C)(OC)[C@@H](O)[C@H](C)O2)[C@H](C)[C@@H](O[C@@H]2O[C@H](C)C[C@H](N(C)C)[C@H]2O)[C@](C)(O)C[C@@H](C)CN(CCCN(CCC#N)C(=O)NC(C)C)[C@H](C)[C@@H](O)[C@]1(C)O	32 (≈ 34.4 µM)	0.5 (≈ 0.537 µM)	32 (≈ 34.4 µM)	16 (≈ 17.2 µM)	32 (≈ 34.4 µM)	≤ 0.125	64 (≈ 68.8 µM)	> 64	4 (≈ 4.3 µM)	≤ 0.125	4 (≈ 4.3 µM)
CC[C@H]1OC(=O)[C@H](C)[C@@H](O[C@H]2C[C@@](C)(OC)[C@@H](O)[C@H](C)O2)[C@H](C)[C@@H](O[C@@H]2O[C@H](C)C[C@H](N(C)C)[C@H]2O)[C@](C)(O)C[C@@H](C)CN(CCCNC(=O)NCc2ccccc2)[C@H](C)[C@@H](O)[C@]1(C)O	16 (≈ 17.3 µM)	1 (≈ 1.08 µM)	8 (≈ 8.65 µM)	8 (≈ 8.65 µM)	4 (≈ 4.32 µM)	≤ 0.125	16 (≈ 17.3 µM)	> 64	0.5 (≈ 0.54 µM)	≤ 0.125	2 (≈ 2.16 µM)
CC[C@H]1OC(=O)[C@H](C)[C@@H](O[C@H]2C[C@@](C)(OC)[C@@H](O)[C@H](C)O2)[C@H](C)[C@@H](O[C@@H]2O[C@H](C)C[C@H](N(C)C)[C@H]2O)[C@](C)(O)C[C@@H](C)CN(CCCNC(=S)NCc2ccccc2)[C@H](C)[C@@H](O)[C@]1(C)O	8 (≈ 8.5 µM)	1 (≈ 1.06 µM)	4 (≈ 4.25 µM)	16 (≈ 17 µM)	4 (≈ 4.25 µM)	≤ 0.125	8 (≈ 8.5 µM)	64 (≈ 68 µM)	0.5 (≈ 0.531 µM)	≤ 0.125	2 (≈ 2.12 µM)
CC[C@H]1OC(=O)[C@H](C)[C@@H](O[C@H]2C[C@@](C)(OC)[C@@H](O)[C@H](C)O2)[C@H](C)[C@@H](O[C@@H]2O[C@H](C)C[C@H](N(C)C)[C@H]2O)[C@](C)(O)C[C@@H](C)CN(CCCN(CCC#N)C(=O)Nc2ccccc2)[C@H](C)[C@@H](O)[C@]1(C)O	32 (≈ 33.2 µM)	4 (≈ 4.15 µM)	32 (≈ 33.2 µM)	32 (≈ 33.2 µM)	16 (≈ 16.6 µM)	≤ 0.125	32 (≈ 33.2 µM)	> 64	1 (≈ 1.04 µM)	≤ 0.125	8 (≈ 8.3 µM)

Source: ChEMBL document CHEMBL1153576, “Novel ureas and thioureas of 15-membered azalides with antibacterial activity against key respiratory pathogens” (Eur J Med Chem, 2009)
